Source: PubChem
PKD1 kinase inh: inhibitors of human PKD1 kinase, biochemical, fluorescence polarization; PKD1 kinase fluorescence polarization assay; AID 797, 2007; inhibition, % (test concentration not listed); Serine/threonine-protein kinase D1 (Homo sapiens), Q15139; 200,000 tested, 0.056% active; in the data active = inhibition above about 50%
Arbovirus anti: antivirals against arbovirus infection, primary screen, cell-based, full library, 10K replicate subset; 200,000 tested, 0.37% active; arbovirus infection cell-based antiviral screen; inhibition, % at 10 µM; in the data active = inhibition above about 30%
TNAP act hi DEA: TNAP activators at high phosphate acceptor level, primary screen, biochemical, luminescence, uHTS. 200,000 tested, under 10 active. AID 1136, 2008. activation factor at 20 µM. purified TNAP, CDP-star luminescence, 1 M DEA, 30 min; active compounds read high; 0 = EDTA background, 1 = DMSO-only activity;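 active = activation factor at least 2 at 20 µM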
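Measured by: Luminescent substrate turnover signal | Test system: Human TNAP | Input: TNAP 1/800 final | Dosing: 20 µM single point | Schedule: 30 min, room temperature | Controls: EDTA wells as negative control, DMSO wells as positive control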
TNAP inh no acc: human TNAP enzyme inhibitors, primary screen, biochemical, luminescent, no phosphate acceptor, uHTS. Alkaline phosphatase, tissue-nonspecific isozyme (Homo sapiens), P05186. purified TNAP, CDP-star luminescence, 30 min. inhibition, % at 20 µM. 200,000 tested, 0.26% active;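 active = tissue-nonspecific alkaline phosphatase inhibition above about 50% at 20 µM in the single-dose screen, limit read from the data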;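 also: 0% = DMSO negative control and 100% = EDTA positive control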
TNAP inh hiacc: human TNAP enzyme inhibitors, primary screen, biochemical, luminescent, high phosphate acceptor level, uHTS. Alkaline phosphatase, tissue-nonspecific isozyme (Homo sapiens), P05186. purified TNAP, CDP-star luminescence, 1 M DEA. inhibition, % at 20 µM. 200,000 tested, 0.03% active;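 active = over 50% inhibition of tissue-nonspecific alkaline phosphatase at 20 µM in the single-dose screen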;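 also: plate controls were DMSO wells for no effect and EDTA-quenched wells as full inhibition for full effect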
Starred values were filed as active, the others as inactive; x = no result shown. Hits are enriched below; roughly 0.73% of the tested compounds scored in any of these assays.

SMILES	PKD1 kinase inh	Arbovirus anti	TNAP act hi DEA	TNAP inh no acc	TNAP inh hiacc
O=C(/C=C/c1ccccc1)Nc1scc(-c2ccccc2)c1C(=O)O	-5	73*	1	-8	-3
Cc1ccc(C(=O)N/C(=C\c2ccco2)C(=O)NCc2cccnc2)cc1	1	5	1	-14	2
CCCCn1c(=O)[nH]c(=O)c2c(C(=O)OCC)cc(-c3ccc(OC(F)F)cc3)nc21	-4	-12	1	1	2
CCCCN(CCCC)CC(O)COc1ccccc1Br (stereo unspecified)	-1	39*	1.1	-3	-6
COc1ccccc1NC(=O)CN1CCN(c2ccccc2)CC1	-1	8	1	-3	1
O=c1/c(=C/c2ccc(O)c([N+](=O)[O-])c2)sc2nc3ccccc3n12	5	30*	0.9	10	8
O=c1oc2ccccc2c(O)c1/C=C1\C=Nc2ccccc21	-6	-13	1	22	-1
C/C(=N\NC(=O)c1ccccc1)c1cc2cc([N+](=O)[O-])ccc2oc1=O	-5	-5	0.4	19	58*
COc1ccc(NC(=O)c2c[nH]n3c(=O)cc(C4CCN(C(=O)OC(C)(C)C)CC4)nc23)cc1Cl	-2	49*	1	-34	-4
Cc1ccc(S(=O)(=O)Oc2ccc(C)cc2/C=N/N=C2\NC(=O)C(C)S2)cc1 (stereo unspecified)	-2	30*	1	-7	-2
CC1CCCN(C(=O)COC(=O)c2n[nH]c3ccccc23)C1 (stereo unspecified)	-5	8	1	60*	-1
S=C(NCCc1ccccc1)Nc1cccc2cnccc12	1	11	1	53*	2
N#Cc1c(N)nc2c(c1-c1ccc3c(c1)OCO3)CCc1ccccc1-2	-3	-28	1	-12	-1
O=C1NC(=Nc2ccccc2)S/C1=C\C=C\c1ccco1	-3	15	0.9	56*	9
Oc1cccc(/C=N/Nc2cc(N3CCOCC3)nc(N3CCOCC3)n2)c1	1	-2	1	0	3
c1csc(-c2nn3c(Cn4nnc5ccccc54)nnc3s2)c1	-3	11	1	62*	-4
Cc1c(Br)c(=O)[nH]c(=O)n1COCc1ccccc1	-7	9	1.1	-8	-5
CC1=Nc2ccccc2/C1=C/c1c(N)n2c(S(=O)(=O)C(C)C)nsc2nc1=O	4	39*	0.9	0	7
Cc1c2cc(O)c(=O)cc-2oc2cc(O)c(O)cc12	-10	-10	0.8	57*	18
O=c1[nH]c(=O)n(C(c2ccccc2)c2ccccc2)cc1Br	-2	32*	1	-11	-2
CCOP(=O)(OCC)C(O)c1cc(OC)c(OC)c(OC)c1 (stereo unspecified)	-3	-2	1	-11	4
COc1ccc(-c2nc(SC(CC(=O)NCCO)c3cccs3)n[nH]2)cc1 (stereo unspecified)	-3	2	1	71*	-4
CCOC(=O)c1cc(-c2cccc([N+](=O)[O-])c2)n[nH]1	0	-1	1	62*	-2
Cc1cc(/C=C2/C(=N)N3C(=NC2=O)SN=C3S(C)(=O)=O)c(C)n1-c1ccc(F)cc1	-1	37*	1	-1	-3
Cc1ccc(/C=C(\CCC(=O)O)c2nc3ccccc3s2)cc1[N+](=O)[O-]	-12	23	1	-11	-3
SMILES	PKD1 kinase inh	Arbovirus anti	TNAP act hi DEA	TNAP inh no acc	TNAP inh hiacc
C=CCn1c(=O)c2ccc(C(=O)NCc3ccccc3)cc2n(Cc2ccc(C)cc2)c1=O	-9	2	1.1	-4	-6
O=C(CCn1c(=O)sc2ccccc21)NCCCn1ccnc1	1	30*	1	-2	-4
CCN(CC)c1ccc(/C=C2\C(=O)c3ccc(C(=O)O)cc3C2=O)cc1	-4	-3	0.6	57*	39
COCCNC(=S)N/N=C(\C)c1cccc(OC)c1	-3	0	1	-4	3
Cc1occc1C(=O)NNC(=S)NCc1ccccc1	11	6	1	-145	-1
Cc1ccc(C(=O)O)cc1-c1ccc(/C=C2/NC(=O)N(c3ccccc3)C2=O)o1	1	40*	1	5	3
COc1cc(C(=O)NC(=S)Nc2ccc(N3CCCC3)cc2)cc(OC)c1OC	-6	-7	1	4	2
CCC(C)(C)n1nnnc1CN1CCN(c2ccc(OC)cc2)CC1	5	7	1.1	-6	-6
Oc1ccc(/C=N/NC(=S)Nc2cccnc2)cc1O	0	-10	0.8	78*	20
O=C(COC(=O)c1ccccc1Br)NCCC1=CCCCC1	-13	3	1	-6	0
O=C(CCN1C(=O)S/C(=C/c2ccc(Cl)cc2)C1=O)N1CCOCC1	-11	9	1	-14	4
CCc1nnc(NC(=O)c2cc3ccccc3oc2=O)s1	-7	65*	1	-8	-2
COc1cccc2c(SCC(=O)N/N=C/c3ccc(O)c(O)c3)cc(C)nc12	0	1	0.9	72*	11
COCC(C)NC(=O)CSc1nc2ccccc2n1CCc1ccccc1 (stereo unspecified)	-11	-8	1	-11	-2
CCSc1n[nH]c(=S)s1	-7	2	1.1	-14	-6
COc1ccc(Oc2ccc(S(=O)(=O)N3CCCCC3)cc2S(=O)(=O)N2CCCCC2)cc1	x	36*	x	x	x
O=C(N/N=C/c1cccc(O)c1)c1cc(-c2ccc3c(c2)OCO3)n[nH]1	5	-12	0.8	95*	16
Cc1cc(C)c2cc(CN(Cc3cccnc3)C(=O)c3ccc(F)cc3)c(Cl)nc2c1	8	91*	1	0	0
COc1ccc(C(=O)/C=C/c2ccc(OC)c(CN3CCOCC3)c2)cc1	-13	0	1	-11	0
OCCCC1CCCN(Cc2cn[nH]c2-c2ccc(F)cc2F)C1 (stereo unspecified)	-2	15	1	53*	-2
COc1ccc(NC(=O)CSc2nc3ncccc3[nH]2)cc1OC	3	1	1	49	-4
CSc1nsc2nc(=O)c(/C=C3\C(C)=Nc4ccc(C)cc43)c(N)n12	-2	20	1	-3	2
CCC1Oc2ccccc2N(CC(=O)NCc2cccs2)C1=O (stereo unspecified)	0	9	1	-9	-1
CCN1CN(Cc2ccco2)CNC1=S	3	12	1	-8	-4
